Test results taken from ChEMBL document CHEMBL1649574, “Prevalence and characterization of heterogeneous vancomycin-intermediate Staphylococcus aureus isolates from 14 cities in China” (2009).

Key:
Type in all cases: functional
Staphylococcus aureus [1] = assay: Antimicrobial activity against SCCmec type III vancomycin-intermediate Staphylococcus aureus isolate 13b16 by agar dilution method
Procedure, shortened: (§1)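 Agar-dilution MICs were measured on a subset of 200 blood MRSA isolates from China. Agents: oxacillin, rifampin, gentamicin, levofloxacin, erythromycin, vancomycin, teicoplanin, tigecycline, ceftobiprole and linezolid. Phenotype came from the PAP-AUC ratio of each isolate to S. aureus Mu3 (VSSA <0.9; hVISA 0.9 to 1.3; VISA ≥1.3), read on BHI agar with 0 to 8.0 mg/liter vancomycin after 48 h at 35°C.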

Staphylococcus aureus [2] = assay: Antimicrobial activity against heterogeneous vancomycin-susceptible Staphylococcus aureus assessed as intermediate isolates by agar dilution method
Staphylococcus aureus [3] = assay: Antimicrobial activity against SCCmec type III vancomycin-intermediate Staphylococcus aureus isolate b3k2345 by agar dilution method; procedure, shortened: as §1
Staphylococcus aureus [4] = assay: Antimicrobial activity against SCCmec type II vancomycin-intermediate Staphylococcus aureus isolate b2k4781 by agar dilution method; procedure, shortened: as §1
Staphylococcus aureus [5] = assay: Antimicrobial activity against SCCmec type II vancomycin-intermediate Staphylococcus aureus isolate 4sy39 by agar dilution method; procedure, shortened: as §1
Staphylococcus aureus [6] = assay: Antimicrobial activity against heterogeneous vancomycin-intermediate Staphylococcus aureus assessed as growth inhibition at 2 times MIC; set-up: scale not given: the % may be the effect or the level left
Staphylococcus aureus [7] = assay: Antimicrobial activity against vancomycin-susceptible Staphylococcus aureus assessed as growth inhibition at 16 times MIC; set-up: scale not given: the % may be the effect or the level left
Staphylococcus aureus [8] = assay: Antimicrobial activity against SCCmec type II vancomycin-intermediate Staphylococcus aureus isolate 6zjsau7 by agar dilution method; procedure, shortened: as §1
Staphylococcus aureus [9] = assay: Antimicrobial activity against SCCmec type II vancomycin-intermediate Staphylococcus aureus isolate 07b63 by agar dilution method; procedure, shortened: as §1
Staphylococcus aureus [10] = assay: Antimicrobial activity against vancomycin-susceptible Staphylococcus aureus assessed as growth inhibition at 4 times MIC; set-up: scale not given: the % may be the effect or the level left
Staphylococcus aureus [11] = assay: Antimicrobial activity against SCCmec type III vancomycin-intermediate Staphylococcus aureus isolate xa07029 by agar dilution method; procedure, shortened: as §1
Staphylococcus aureus [12] = assay: Antimicrobial activity against SCCmec type III vancomycin-intermediate Staphylococcus aureus isolate 11b091 by agar dilution method; procedure, shortened: as §1
Staphylococcus aureus [13] = assay: Antimicrobial activity against vancomycin-susceptible Staphylococcus aureus assessed as growth inhibition at 0.5 times MIC; set-up: scale not given: the % may be the effect or the level left
Staphylococcus aureus [14] = assay: Antimicrobial activity against vancomycin-susceptible Staphylococcus aureus assessed as growth inhibition at 0.125 times MIC; set-up: scale not given: the % may be the effect or the level left
Staphylococcus aureus [15] = assay: Antimicrobial activity against SCCmec type II vancomycin-intermediate Staphylococcus aureus isolate sh06024 by agar dilution method; procedure, shortened: as §1
Staphylococcus aureus [16] = assay: Antimicrobial activity against vancomycin-susceptible Staphylococcus aureus assessed as growth inhibition at MIC; set-up: scale not given: the % may be the effect or the level left
Staphylococcus aureus [17] = assay: Antimicrobial activity against SCCmec type III vancomycin-intermediate Staphylococcus aureus isolate gs07022 by agar dilution method; procedure, shortened: as §1
Staphylococcus aureus [18] = assay: Antimicrobial activity against heterogeneous vancomycin-intermediate Staphylococcus aureus by agar dilution method; procedure, shortened: as §1
Staphylococcus aureus [19] = assay: Antimicrobial activity against heterogeneous vancomycin-intermediate Staphylococcus aureus assessed as growth inhibition at 0.125 times MIC; set-up: scale not given: the % may be the effect or the level left
Staphylococcus aureus [20] = assay: Antimicrobial activity against heterogeneous vancomycin-susceptible Staphylococcus aureus assessed as susceptible isolates by agar dilution method
Procedure, shortened: (§2)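 MICs by agar dilution for all 200 MRSA blood isolates (oxacillin, rifampin, gentamicin, levofloxacin, erythromycin, vancomycin, teicoplanin, tigecycline, ceftobiprole, linezolid). Isolates were grouped by PAP-AUC ratio against S. aureus Mu3: below 0.9 VSSA, 0.9 to 1.3 hVISA, 1.3 or more VISA.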

Staphylococcus aureus [21] = assay: Antimicrobial activity against vancomycin-susceptible Staphylococcus aureus by agar dilution method; procedure, shortened: as §1
Staphylococcus aureus [22] = assay: Antimicrobial activity against heterogeneous vancomycin-intermediate Staphylococcus aureus assessed as growth inhibition at 0.5 times MIC; set-up: scale not given: the % may be the effect or the level left
Staphylococcus aureus [23] = assay: Antimicrobial activity against SCCmec type III vancomycin-intermediate Staphylococcus aureus isolate b4k6307 by agar dilution method; procedure, shortened: as §1
Staphylococcus aureus [24] = assay: Antimicrobial activity against SCCmec type III vancomycin-intermediate Staphylococcus aureus isolate sh07043 by agar dilution method; procedure, shortened: as §1
Staphylococcus aureus [25] = assay: Antimicrobial activity against SCCmec type III vancomycin-intermediate Staphylococcus aureus isolate b3k5923 by agar dilution method; procedure, shortened: as §1
Staphylococcus aureus [26] = assay: Antimicrobial activity against vancomycin-susceptible Staphylococcus aureus assessed as growth inhibition at 0.25 times MIC; set-up: scale not given: the % may be the effect or the level left
Staphylococcus aureus [27] = assay: Antimicrobial activity against SCCmec type III vancomycin-intermediate Staphylococcus aureus isolate b5k3529 by agar dilution method; procedure, shortened: as §1
Staphylococcus aureus [28] = assay: Antimicrobial activity against heterogeneous vancomycin-intermediate Staphylococcus aureus assessed as growth inhibition at MIC; set-up: scale not given: the % may be the effect or the level left
Staphylococcus aureus [29] = assay: Antimicrobial activity against vancomycin-susceptible Staphylococcus aureus assessed as growth inhibition at 2 times MIC; set-up: scale not given: the % may be the effect or the level left
Staphylococcus aureus [30] = assay: Antimicrobial activity against heterogeneous vancomycin-intermediate Staphylococcus aureus assessed as intermediate isolates by agar dilution method; procedure, shortened: as §2
Staphylococcus aureus [31] = assay: Antimicrobial activity against heterogeneous vancomycin-intermediate Staphylococcus aureus assessed as growth inhibition at 16 times MIC; set-up: scale not given: the % may be the effect or the level left
Staphylococcus aureus [32] = assay: Antimicrobial activity against SCCmec type III vancomycin-intermediate Staphylococcus aureus isolate b6k7974 by agar dilution method; procedure, shortened: as §1
Staphylococcus aureus [33] = assay: Antimicrobial activity against SCCmec type III vancomycin-intermediate Staphylococcus aureus isolate zj07028 by agar dilution method; procedure, shortened: as §1
Staphylococcus aureus [34] = assay: Antimicrobial activity against SCCmec type III vancomycin-intermediate Staphylococcus aureus isolate gz06040 by agar dilution method; procedure, shortened: as §1
Staphylococcus aureus [35] = assay: Antimicrobial activity against SCCmec type III vancomycin-intermediate Staphylococcus aureus isolate gz07030 by agar dilution method; procedure, shortened: as §1
Staphylococcus aureus [36] = assay: Antimicrobial activity against SCCmec type III vancomycin-intermediate Staphylococcus aureus isolate b2k3421 by agar dilution method; procedure, shortened: as §1
Staphylococcus aureus [37] = assay: Antimicrobial activity against heterogeneous vancomycin-intermediate Staphylococcus aureus assessed as growth inhibition at 0.25 times MIC; set-up: scale not given: the % may be the effect or the level left
Staphylococcus aureus [38] = assay: Antimicrobial activity against heterogeneous vancomycin-intermediate Staphylococcus aureus assessed as growth inhibition at 4 times MIC; set-up: scale not given: the % may be the effect or the level left
Staphylococcus aureus [39] = assay: Antimicrobial activity against SCCmec type III vancomycin-intermediate Staphylococcus aureus isolate bd4768 by agar dilution method; procedure, shortened: as §1
Staphylococcus aureus [40] = assay: Antimicrobial activity against SCCmec type III vancomycin-intermediate Staphylococcus aureus isolate 15b52 by agar dilution method; procedure, shortened: as §1
Staphylococcus aureus [41] = assay: Antimicrobial activity against vancomycin-intermediate Staphylococcus aureus by agar dilution method; procedure, shortened: as §1
Staphylococcus aureus [42] = assay: Antimicrobial activity against SCCmec type III vancomycin-intermediate Staphylococcus aureus isolate b5k3578 by agar dilution method; procedure, shortened: as §1
Staphylococcus aureus [43] = assay: Antimicrobial activity against SCCmec type II vancomycin-intermediate Staphylococcus aureus isolate 4sy32 by agar dilution method; procedure, shortened: as §1
Staphylococcus aureus [44] = assay: Antimicrobial activity against SCCmec type IV vancomycin-intermediate Staphylococcus aureus isolate 06b41 by agar dilution method; procedure, shortened: as §1
Staphylococcus aureus [45] = assay: Antimicrobial activity against SCCmec type III vancomycin-intermediate Staphylococcus aureus isolate 5zjsau3 by agar dilution method; procedure, shortened: as §1
Staphylococcus aureus [46] = assay: Antimicrobial activity against SCCmec type III vancomycin-intermediate Staphylococcus aureus isolate gz06051 by agar dilution method; procedure, shortened: as §1
Staphylococcus aureus [47] = assay: Antimicrobial activity against SCCmec type III vancomycin-intermediate Staphylococcus aureus isolate b6k1642 by agar dilution method; procedure, shortened: as §1
Staphylococcus aureus [48] = assay: Antimicrobial activity against heterogeneous vancomycin-intermediate Staphylococcus aureus assessed as susceptible isolates by agar dilution method; procedure, shortened: as §2

CN(C)c1cc(NC(=O)CNC(C)(C)C)c(O)c2c1C[C@H]1C[C@H]3[C@H](N(C)C)C(O)=C(C(N)=O)C(=O)[C@@]3(O)C(O)=C1C2=O [TIGECYCLINE]
100%: Activity (Staphylococcus aureus [6]) | Activity (Staphylococcus aureus [7]) | Activity (Staphylococcus aureus [10]) | Activity (Staphylococcus aureus [13]) | Activity (Staphylococcus aureus [16]) | Activity (Staphylococcus aureus [20]) | Activity (Staphylococcus aureus [22]) | Activity (Staphylococcus aureus [28]) | Activity (Staphylococcus aureus [29]) | Activity (Staphylococcus aureus [31]) | Activity (Staphylococcus aureus [38]) | Activity (Staphylococcus aureus [48])
0.032 µg/mL: MIC (Staphylococcus aureus [25])
92.6%: Activity (Staphylococcus aureus [37])
90.2%: Activity (Staphylococcus aureus [26])
0.5 µg/mL: MIC (Staphylococcus aureus [9]) | MIC (Staphylococcus aureus [33])
0.125 µg/mL: MIC (Staphylococcus aureus [1]) | MIC (Staphylococcus aureus [4]) | MIC (Staphylococcus aureus [12]) | MIC (Staphylococcus aureus [15]) | MIC50 (Staphylococcus aureus [21]) | MIC (Staphylococcus aureus [27]) | MIC (Staphylococcus aureus [34]) | MIC (Staphylococcus aureus [35]) | MIC (Staphylococcus aureus [36]) | MIC (Staphylococcus aureus [39])
0%: Activity (Staphylococcus aureus [2]) | Activity (Staphylococcus aureus [30])
0.25 µg/mL: MIC (Staphylococcus aureus [5]) | MIC (Staphylococcus aureus [8]) | MIC (Staphylococcus aureus [11]) | MIC (Staphylococcus aureus [17]) | MIC50 (Staphylococcus aureus [18]) | MIC90 (Staphylococcus aureus [18]) | MIC90 (Staphylococcus aureus [21]) | MIC (Staphylococcus aureus [24]) | MIC (Staphylococcus aureus [32]) | MIC (Staphylococcus aureus [40]) | MIC (Staphylococcus aureus [41]) | MIC (Staphylococcus aureus [42]) | MIC (Staphylococcus aureus [43]) | MIC (Staphylococcus aureus [44]) | MIC (Staphylococcus aureus [45]) | MIC (Staphylococcus aureus [46]) | MIC (Staphylococcus aureus [47])
44.4%: Activity (Staphylococcus aureus [19])
54.3%: Activity (Staphylococcus aureus [14])
0.064 µg/mL: MIC (Staphylococcus aureus [3]) | MIC (Staphylococcus aureus [23])
